From ChEMBL document CHEMBL1158012, “Sapinofuranones A and B, two new 2(3H)-dihydrofuranones produced by sphaeropsis sapinea, a common pathogen of conifers” (J Nat Prod, 1999)

Experiments:
Type in all cases: organism-based
Settings in all cases: in vivo
[1] = tested on: Hesperocyparis arizonica; test: Phytotoxicity against Cupressus arizonica assessed as browning of twigs at 0.1 to 0.2 mg/ml after 96 hrs
In short: (§1)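 Severed cypress or pine twig cuttings were placed in 3 mL of test solution at 0.1-0.2 mg/mL for 96 h, then moved to distilled water. They were kept in a growth chamber at 23 °C, 60% relative humidity and low light. Symptoms were scored over 21 days.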

[2] = tested on: Solanum lycopersicum; test: Phytotoxicity against Lycopersicon esculatum L var. Marmande assessed as appearance of epinasty on petioles at 0.05 to 0.1 mg/ml after 48 hrs
In short: (§2)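 Tomato (var. Marmande) seedlings were grown at 25 °C, 70-80% relative humidity and a 12 h photoperiod. Cuttings from 21-day-old seedlings were placed in 3 mL of solution at 0.05-0.1 mg/mL for 48 h, then moved to distilled water. Epinasty and browning were scored over 2 days.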

[3] = tested on: Hesperocyparis macrocarpa; test: Phytotoxicity against Cupressus macrocarpa var. lambertiana assessed as browning of twigs at 0.1 to 0.2 mg/ml after 96 hrs; in short: as §1
[4] = tested on: Hesperocyparis arizonica; test: Phytotoxicity against Cupressus arizonica assessed as sapwood stain like symptoms on seedlings at 0.1 to 0.2 mg/ml after 96 hrs
In short: (§3)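 A 0.1 mg/mL solution was injected into the cortical tissue 25 cm from the apex of 3-year-old cypress or 2-year-old pine seedlings. Stain, needle and blight symptoms were then scored.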

[5] = tested on: Hesperocyparis macrocarpa; test: Phytotoxicity against Cupressus macrocarpa var. lambertiana assessed as sapwood stain like symptoms on seedlings at 0.1 to 0.2 mg/ml after 96 hrs; in short: as §3
[6] = tested on: Pinus halepensis; test: Phytotoxicity against Pinus halepensis L assessed as appearance of severe needles on seedlings at 0.1 to 0.2 mg/ml after 96 hrs; in short: as §3
[7] = tested on: Pinus halepensis; test: Phytotoxicity against Pinus halepensis L assessed as yellowing of twigs at 0.1 to 0.2 mg/ml after 96 hrs; in short: as §1
[8] = tested on: Solanum lycopersicum; test: Phytotoxicity against Lycopersicon esculatum L var. Marmande assessed as browning of petioles and leaves at 0.05 to 0.1 mg/ml after 48 hrs; in short: as §2
[9] = tested on: Pinus radiata; test: Phytotoxicity against Pinus radiata L assessed as appearance of severe needles on seedlings at 0.1 to 0.2 mg/ml after 96 hrs; in short: as §3
[10] = tested on: Cupressus sempervirens; test: Phytotoxicity against Cupressus sempervirens var. pyramidalis assessed as browning of twigs at 0.1 to 0.2 mg/ml after 96 hrs; in short: as §1
[11] = tested on: Pinus radiata; test: Phytotoxicity against Pinus radiata L assessed as yellowing of twigs at 0.1 to 0.2 mg/ml after 96 hrs; in short: as §1
[12] = tested on: Cupressus sempervirens; test: Phytotoxicity against Cupressus sempervirens var. pyramidalis assessed as sapwood stain like symptoms on seedlings at 0.1 to 0.2 mg/ml after 96 hrs; in short: as §3

Measured: Activity

C/C=C/C=C\[C@@H](O)[C@H]1CCC(=O)O1 [SAPINOFURANONE B]
Toxic: [1] | [2] | [3] | [4] | [5] | [6] | [7] | [8] | [9] | [10] | [11] | [12]

C/C=C/C=C\[C@H](O)[C@H]1CCC(=O)O1 [SAPINOFURANONE A]
Toxic: [1] | [2] | [3] | [4] | [5] | [6] | [7] | [8] | [9] | [10] | [11] | [12]
